# Results of several laboratories.
# Each line is one published result; the experiments were not run side by side.
SMILES,assay,test system,conditions,quantity,value
O=C1CCC(N2Cc3cc(CO)c(F)cc3C2=O)C(=O)N1 (stereo not drawn),,"male CD-1 mouse, plasma","intravenous, 1 mg/kg, 1.02 min",concentration,1790 ng/mL
Cc1ccc2c(c1)C(=O)[C@]1(O)CCN(c3ccc4nc(C)ccc4c3)C1=N2,,"mouse, brain","intraperitoneal, 10 mg/kg, 30 min, single dose",concentration,1000 nM
O=C(O)CC[C@H](NC(=O)N[C@@H](CCCCNC(=O)[C@H](Cc1ccc2ccccc2c1)NC(=O)[C@H]1CC[C@H](CNC(=O)CN2CCN(CC(=O)O)CCN(CC(=O)O)CCN(CC(=O)O)CC2)CC1)C(=O)O)C(=O)O,shake flask,water,,logP,-1.01
Cc1cccc(CNC(=O)c2cn(CCNC(=O)c3ccccc3Sc3c([N+](=O)[O-])ncn3C)c3cc4c(cc3c2=O)OCO4)n1,metabolic stability,"cynomolgus monkey, blood","1 µM, whole blood",half-life,5.92 h
Cc1nc2ccc(OCc3ccc(C(F)(F)F)cc3)cc2[nH]1,,"male BALB/c mouse, brain","intravenous, 1 mg/kg, 3 h",concentration,402 ng/g
C=CC(=O)NC1CCN(c2ncc3ncnc(Nc4ccc(Oc5ccc6c(c5)ncn6C)c(C)c4)c3n2)CC1,,,pH 7.4,logP,4.7
Cc1ccccc1CN1C(=O)C2=C(CCN(Cc3ccccc3)C2)N2CCN=C12,potentiometric,water,,logP,3.09
CN(C)C(=O)c1cc2cnc(Nc3ccc(-c4ccc5c(=O)cc(N6CCOCC6)oc5c4)cc3)nc2n1C1CCCC1.Cl,,"BALB/c mouse, plasma","oral, 20 mg/kg",half-life,4.6 h
Cc1cc2c(C(=O)O)cccc2n1-c1nc2c(c(NCc3ccccc3)n1)CCCN2,metabolic stability,"dog, liver microsomes","1 µM, pH 7.4",microsomal CLint,1.15 µL/min/mg
NCc1ccc(-c2nn(Cc3ccccc3)c3ccccc23)o1,,"male CD-1 mouse, plasma","intravenous, 5 mg/kg",half-life,1.08 h
Cc1nsc(-c2nnc3n2CCN(C(=O)c2ccc(F)cc2)[C@@H]3C)n1,,,,logP,1.5
NCc1cc2c(cc1F)C(=O)N(C1CCC(=O)NC1=O)C2 (stereo not drawn),,"male CD-1 mouse, plasma","intravenous, 1 mg/kg, 30 min",concentration,33.2 ng/mL
CONC(=O)c1cccc2c1cc(C)n2-c1nc2c(c(NCc3ccccc3)n1)CCCN2,metabolic stability,"dog, liver microsomes","1 µM, pH 7.4",microsomal CLint,84 µL/min/mg
OCc1ccc(-c2nn(Cc3ccccc3)c3ccccc23)o1,,"male CD-1 mouse, plasma","intraperitoneal, 30 mg/kg",half-life,1.3 h
CC(C)n1ncc2c(C(=O)NCC3(C)CNC3)cc(C3CC3)nc21,,"female BALB/c mouse, plasma","intraperitoneal, 50 mg/kg, 2 h",concentration,2230 ng/mL
